Activity calls are given as the source filed them. The calls are words filed in the database; no cut-off is given here.
How the values were obtained:
Rattus norvegicus [1] = assay: Percent decrease of hyperglycemia at 30 min after glucose loading(1 g/kg ip) relative to vehicle control in rats at dose 100 mg/kg po.; assay type: functional; parameters: scale not given: the % may be the effect or the level left
Method in brief: (§1)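 Normal rats, groups of four to six, fasted 16 h. Glucose given 1 g/kg ip, with oral vehicle or compound. Tail-vein blood glucose measured by the hexokinase method. Value is % reduction of hyperglycemia 30 min after the glucose load versus vehicle control. Dunnett's two-tailed test used.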

Rattus norvegicus [2] = assay: Percent decrease of hyperglycemia at 30 min after glucose loading(1 g/kg ip) relative to vehicle control in rats at dose 30 mg/kg po; assay type: functional, organism-based; parameters: dose 30 mg/kg; method in brief: as §1
Rattus norvegicus [3] = assay: Percent decrease of hyperglycemia at 30 min after glucose loading(1 g/kg ip) relative to vehicle control in rats at dose 100 mg/kg po; assay type: functional, organism-based; parameters: dose 100 mg/kg; method in brief: as §1
Rattus norvegicus [4] = assay: Hypoglycemic activity in fasting rats at a dose of 30 mg/kg po; assay type: functional, organism-based; parameters: dose 30 mg/kg
Method in brief: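 Normal rats, groups of four or five, fasted 16 h, then given vehicle or compound by mouth. Tail-vein blood sampled over 4 h for glucose (hexokinase method) and insulin (two-antibody radioimmunoassay). Comparison to vehicle control by Dunnett's two-tailed test.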

Rattus norvegicus [5] = assay: Percent decrease of hyperglycemia at 30 min after glucose loading(1 g/kg ip) relative to vehicle control in rats at dose 10 mg/kg po; assay type: functional, organism-based; parameters: dose 10 mg/kg; method in brief: as §1
Rattus norvegicus [6] = assay: Percent decrease of hyperglycemia at 30 min after glucose loading(1 g/kg ip) relative to vehicle control in rats at dose 30 mg/kg po.; assay type: functional; parameters: scale not given: the % may be the effect or the level left; method in brief: as §1
Rattus norvegicus [7] = assay: Percent decrease of hyperglycemia at 30 min after glucose loading(1 g/kg ip) relative to vehicle control in rats at dose 10 mg/kg po.; assay type: functional; parameters: scale not given: the % may be the effect or the level left; method in brief: as §1
Rattus norvegicus [8] = assay: Percent decrease of hyperglycemia at 30 min after glucose loading(1 g/kg ip) relative to vehicle control in rats at dose 1 mg/kg po; assay type: functional, organism-based; parameters: dose 1 mg/kg; method in brief: as §1
Rattus norvegicus [9] = assay: Percent decrease of hyperglycemia at 30 min after glucose loading(1 g/kg ip) relative to vehicle control in rats at dose 3 mg/kg po.; assay type: functional; parameters: scale not given: the % may be the effect or the level left; method in brief: as §1

With `CC1(C(=O)CCC(=O)O)CCCCC1` the Effect (Rattus norvegicus [1]) was 28% and the Effect (Rattus norvegicus [2]) was “inactive”.

In the case of `C[C@H]1CC[C@H](C(=O)OCC(=O)O)CC1`, the Effect (Rattus norvegicus [3]) is reported as “inactive”.

`CC(=O)CCC(=O)[C@H]1CC[C@H](C)CC1` was tested, and the Effect (Rattus norvegicus [1]) was 31%, the Effect (Rattus norvegicus [4]) was “inactive” and the Effect (Rattus norvegicus [5]) was “inactive”. For the same compound, the Effect (Rattus norvegicus [6]) was 30%.

With `CC1CCCC(C(=O)CCC(=O)O)C1` (centres undefined) the Effect (Rattus norvegicus [1]) was 37% and the Effect (Rattus norvegicus [2]) was “inactive”.

`C[C@H]1CC[C@H]([S+]([O-])CCC(=O)O)CC1` (some centres undefined) was tested, and the Effect (Rattus norvegicus [3]) was “inactive”.

For `CC1(C)CCC(C(=O)CCC(=O)O)CC1`, the Effect (Rattus norvegicus [1]) was 34% and the Effect (Rattus norvegicus [2]) was “inactive”.

In the case of `CC[C@H]1CC[C@H](C(=O)CCC(=O)O)CC1`, the Effect (Rattus norvegicus [3]) is reported as “inactive”.

With `C[C@H]1CC[C@H](S(=O)(=O)CCC(=O)O)CC1` the Effect (Rattus norvegicus [3]) was “inactive”.

In the case of `O=C(O)CCC(=O)C1CCCCCC1`, the Effect (Rattus norvegicus [3]) is reported as “inactive”.

`O=C(O)CCC(=O)C1CCCCC1` was tested, and the Effect (Rattus norvegicus [1]) was 26%, the Effect (Rattus norvegicus [4]) was “inactive” and the Effect (Rattus norvegicus [5]) was “inactive”. It also gave an Effect (Rattus norvegicus [6]) of 27%.

`O=C(O)CCC(=O)C1CCCC1` was tested, and the Effect (Rattus norvegicus [3]) was “inactive”.

In the case of `C[C@H]1CC[C@H](CCCC(=O)O)CC1`, the Effect (Rattus norvegicus [3]) is reported as “inactive”.

For `C[C@H]1CC[C@H](C(=O)CCC(=O)O)CC1`, the Effect (Rattus norvegicus [1]) was 65%, the Effect (Rattus norvegicus [4]) was “inactive” and the Effect (Rattus norvegicus [7]) was 32%. For the same compound, the Effect (Rattus norvegicus [8]) was “inactive”, the Effect (Rattus norvegicus [9]) was 24% and the Effect (Rattus norvegicus [6]) was 41%.

With `C[C@H]1CC[C@H](C(=O)CCCC(=O)O)CC1` the Effect (Rattus norvegicus [3]) was “inactive”.

`CC1CCCCC1C(=O)CCC(=O)O` (centres undefined) was tested, and the Effect (Rattus norvegicus [3]) was “inactive”.

`C[C@H]1CC[C@H](C(=O)CCC(N)=O)CC1` was tested, and the Effect (Rattus norvegicus [1]) was 47%, the Effect (Rattus norvegicus [4]) was “inactive” and the Effect (Rattus norvegicus [5]) was “inactive”. The Effect (Rattus norvegicus [6]) was 27%.

For `C[C@H]1CC[C@H](C(=O)NCC(=O)O)CC1`, the Effect (Rattus norvegicus [3]) was “inactive”.

`C[C@H]1CC[C@@H](C(=O)CCC(=O)O)CC1` was tested, and the Effect (Rattus norvegicus [1]) was 44%, the Effect (Rattus norvegicus [4]) was “inactive” and the Effect (Rattus norvegicus [5]) was “inactive”. The Effect (Rattus norvegicus [6]) was 32%.

For `CCC[C@H]1CC[C@H](C(=O)CCC(=O)O)CC1`, the Effect (Rattus norvegicus [3]) was “inactive”.
